The source of these data is article PMC4116148 (Biochemistry, 2014).

fluorescein = fluorescein: fluorescein label on the Lys side chain

The data set addresses T1, EHD1-EH (Homo sapiens, UniProt Q9H4M9).
T1 sequence (Q9H4M9 444-532 limits assumed): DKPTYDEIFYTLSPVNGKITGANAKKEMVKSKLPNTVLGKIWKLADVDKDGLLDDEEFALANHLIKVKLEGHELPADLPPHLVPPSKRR
In words: Fluorescence polarization. The data set is classed as binding. In outline: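 Fluorescein-labelled peptide probes mixed with the EHD1 EH domain; binding read by fluorescence polarization. Buffer: 25 mM MOPS (pH 6.8), 1 mM CaCl2, 15 mM NaCl, 1.5% DMSO, 0.1% Tween 20.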

For the substance “-YAPAEEGK(Flu)- (cyclo(YAPAEEGK(fluorescein))) [cAPA^Flu]”, the “binding to EHD1-EH” value (up to 67 μM EHD1-EH, 15 mM NaCl) was “No binding was observed”.
The substance “-YNPFEAGK(Flu)- (cyclo(YNPFEAGK(fluorescein))) [cNPF5^Flu]” registered a loss of affinity (FP direct binding, reduced charge analogue relative to cNPF1^Flu) of 3 fold.
